From ChEMBL document CHEMBL1123218, “Synthesis and inhibitory activity on carbonic anhydrase of some new sulpiride analogues studied by means of a new method” (J Med Chem, 1986) come the findings set out here.

Type in all cases: protein assay
Assay [1] has as its target T1, Carbonic anhydrase (Bos taurus) (UniProt P00921+Q95323+P18915+Q3SZX4). The assay can be described thus: Evaluated for the inhibition of carbonic anhydrase enzyme at 0.2 g/L concentration. The method, boiled down:
(§1)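 Potentiometric CO2-evolution assay tracked with a pCO2 electrode, 25 ± 0.1 °C, constant stirring, pH 7.0 (0.1 M phosphate buffer), 60 min. NaHCO3 aliquots (0.1 and 5.0 mL) were added to 30 mL buffer at min 2 and 14. CA solution (1.0 mL) was added just before the second bicarbonate addition. Inhibitor was present in the buffer from the assay start.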

Assay [2] deals with T1, Carbonic anhydrase (Bos taurus). The assay can be described thus: Compound was evaluated for the inhibition of carbonic anhydrase enzyme at 0.2 g/L concentration; a=No inhibition detected. In short, it runs like this:
as §1

The target is the same in assay [3]. The assay can be described thus: Compound was evaluated for the inhibition of carbonic anhydrase enzyme at 0.5 g/L concentration; a=No inhibition detected. The method, boiled down:
as §1

Assay [4] shares this target. The assay can be described thus: Compound was evaluated for the inhibition of carbonic anhydrase enzyme at 1.0 g/L concentration; a=No inhibition detected. The method, boiled down: as §1
The target is the same in assay [5]. The assay can be described thus: Compound was evaluated for the inhibition of carbonic anhydrase enzyme at 1.5 g/L concentration; a=No inhibition detected. The method, boiled down: as §1
Assay [6] has the same target. The assay can be described thus: Compound was evaluated for the inhibition of carbonic anhydrase enzyme at 2.0 g/L concentration; a=No inhibition detected. The method, boiled down:
as §1

The source made the active and inactive calls. The calls are words filed in the database; no cut-off is given here.

As to `NS(=O)(=O)c1nc(C(=O)N2CCN(Cc3ccccc3)CC2)c[nH]1`, the inhibition (as a rule, the relative decrease from the control value, in per cent) in assay [1] was determined as 68.9%.

Turning to `CC[C@H](C)COc1ccc(S(N)(=O)=O)cc1C(=O)NC[C@@H]1CCCN1CC`, the inhibition in assay [1] amounted to 42.4%.

In assay [1], `CCC(C)CN1CCN(C(=O)c2cc(S(N)(=O)=O)ccc2OC)CC1` (stereo not given) showed an inhibition of 46.2%.

Consider `COc1cccc(CN2CCN(C(=O)c3cc(S(N)(=O)=O)ccc3OC)CC2)c1`, for which the inhibition in assay [1] is 66.7%.

In the case of `COc1ccc(S(N)(=O)=O)cc1C(=O)NCCN1CCCCC1`, the inhibition in assay [1] came out at 39.4%.

`COc1ccc(S(N)(=O)=O)cc1CN1CCN(Cc2ccccc2)CC1`: the inhibition in assay [1] came to 37.9%.

`CC[C@H](C)COc1ccc(S(N)(=O)=O)cc1C(=O)NC[C@H]1CCCN1CC` registered an inhibition in assay [1] of 41.7%.

As to `CCN1CCC[C@H]1CNC(=O)c1c(OC)c(Br)cc(Br)c1OC`, the inhibition entry in assay [2], in assay [3], in assay [4], in assay [5] and in assay [6] was “No inhibition” in each case.

Molecule `COc1ccc(S(N)(=O)=O)cc1C(=O)N1CCN(CC(=O)N2CCCC2)CC1` had an inhibition in assay [1] of 45.5%.

`COc1ccc(S(N)(=O)=O)cc1C(=O)N1CCN(CC(C)C)CC1` returned an inhibition in assay [1] of 36.4%.

Molecule `COc1ccc(S(N)(=O)=O)cc1C(=O)N1CCN(CC2CCCCC2)CC1` yielded an inhibition in assay [1] of 51.5%.

With `CCN1CCCC1CNC(=O)c1cc(S(=O)(=O)CC)ccc1OC` (stereo not given), the inhibition result in assay [2], in assay [3], in assay [4], in assay [5] and in assay [6] was “inactive” each time.

For `C=CCN1CCN(C(=O)c2cc(S(N)(=O)=O)ccc2OC)CC1`, the inhibition in assay [1] is 36.4%.

With `COc1ccc(S(N)(=O)=O)cc1C(=O)N1CCN(Cc2cc(OC)c(OC)c(OC)c2)CC1`, the inhibition in assay [1] was found to be 61.4%.

In assay [1], `COc1ccc(S(N)(=O)=O)cc1C(=O)N1CCN2CCCC2C1` (stereo not given) showed an inhibition of 46.2%.

On to `CCN1CCCC1CN(C)C(=O)c1cc(S(N)(=O)=O)ccc1OC` (stereo not given), for which the inhibition in assay [1] is 39.4%.

As for `COc1ccc(S(N)(=O)=O)cc1C(=O)N1CCN(Cc2ccccc2)CC1`, in assay [1], the inhibition stood at 58.3%.

As for `COc1ccc(S(N)(=O)=O)cc1C(=O)N1CCNCC1`, the inhibition in assay [1] stood at 30.3%.

`COc1ccc(S(N)(=O)=O)cc1C(=O)NCCCN1CCOCC1` showed an inhibition in assay [1] of 45.5%.

Turning to `COc1ccc(S(N)(=O)=O)cc1C(=O)N1CCN(CC(=O)NC(C)C)CC1`, the inhibition in assay [1] was determined as 54.6%.

For the molecule `COc1ccc(S(N)(=O)=O)cc1C(=O)N1CCN(Cc2ccc(S(N)(=O)=O)cc2)CC1`, in assay [1], the inhibition turned out to be 70.5%.

Molecule `COc1ccc(CN2CCN(C(=O)c3cc(S(N)(=O)=O)ccc3OC)CC2)cc1` had an inhibition in assay [1] of 63.6%.
